Assay results: publication PMC4532346 (Drug Design, Development and Therapy, 2015)
Like-named read-outs stand apart in the source and are kept apart here.

Assays:
[1] = biological target: CYP2D6 (Homo sapiens, UniProt P10635); experiment: cytochrome P450 inhibition, CYP2D6; assay type: in vitro ADME
[2] = biological target: CYP3A4 (Homo sapiens, UniProt P08684); experiment: cytochrome P450 inhibition, CYP3A4; assay type: in vitro ADME
[3] = biological target: CYP2C9 (Homo sapiens, UniProt P11712); experiment: cytochrome P450 inhibition, CYP2C9; assay type: in vitro ADME
[4] = biological target: T1, CYP1A2 (Homo sapiens, UniProt P05177); experiment: cytochrome P450 inhibition, CYP1A2; assay type: in vitro ADME
T1 sequence (P05177 1-516): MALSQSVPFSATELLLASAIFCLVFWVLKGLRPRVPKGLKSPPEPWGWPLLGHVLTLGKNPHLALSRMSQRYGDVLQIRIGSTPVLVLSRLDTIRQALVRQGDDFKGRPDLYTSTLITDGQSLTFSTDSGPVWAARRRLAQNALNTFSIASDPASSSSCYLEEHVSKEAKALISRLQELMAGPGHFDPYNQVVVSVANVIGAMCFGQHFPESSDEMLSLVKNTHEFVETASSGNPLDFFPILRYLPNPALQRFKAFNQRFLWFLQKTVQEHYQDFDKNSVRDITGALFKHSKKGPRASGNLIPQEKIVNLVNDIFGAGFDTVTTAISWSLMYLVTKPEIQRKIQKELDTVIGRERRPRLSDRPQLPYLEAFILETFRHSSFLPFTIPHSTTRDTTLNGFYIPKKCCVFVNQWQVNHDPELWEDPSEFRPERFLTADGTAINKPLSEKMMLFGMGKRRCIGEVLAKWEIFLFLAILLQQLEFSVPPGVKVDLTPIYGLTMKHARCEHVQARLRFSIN

[5] = biological target: CYP2C19 (Homo sapiens, UniProt P33261); experiment: cytochrome P450 inhibition, CYP2C19; assay type: in vitro ADME
[6] = system: Caco-2 cell monolayer; experiment: Caco-2 permeability; assay type: in vitro ADME, human; details: Papp(B-A)/Papp(A-B)
How it was run: (§1)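 Caco-2 cells grown in DMEM with 10% FBS, penicillin and streptomycin, seeded at 1×10^5 cells/cm2 on Transwell inserts and cultured 22 days at 37°C, 5% CO2. Preincubated 30 min in HBSS–HEPES. Only inserts with lucifer yellow ≤1% used, rechecked after the run. Test compound at 2 and 20 μM (1% DMSO final) added to donor, triplicate, A–B and B–A. Papp and efflux ratio calculated.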

[7] = Caco-2 permeability; assay type: in vitro ADME, human; details: human
How it was run: as §1

Sequence of CYP3A4 (P08684 whole entry): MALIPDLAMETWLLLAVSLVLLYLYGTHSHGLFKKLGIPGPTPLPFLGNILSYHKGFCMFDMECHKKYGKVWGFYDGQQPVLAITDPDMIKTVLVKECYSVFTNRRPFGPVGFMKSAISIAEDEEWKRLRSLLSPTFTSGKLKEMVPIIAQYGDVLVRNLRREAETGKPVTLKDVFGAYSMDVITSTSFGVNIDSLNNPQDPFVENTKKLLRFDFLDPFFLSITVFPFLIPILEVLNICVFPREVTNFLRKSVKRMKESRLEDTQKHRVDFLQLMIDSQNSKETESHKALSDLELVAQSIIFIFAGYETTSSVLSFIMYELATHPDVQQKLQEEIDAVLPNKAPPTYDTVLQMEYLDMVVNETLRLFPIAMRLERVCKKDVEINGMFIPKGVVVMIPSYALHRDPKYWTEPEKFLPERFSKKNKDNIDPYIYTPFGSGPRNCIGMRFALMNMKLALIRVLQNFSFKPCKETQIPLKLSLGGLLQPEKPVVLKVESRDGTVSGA
Sequence of CYP2C9 (P11712 whole entry): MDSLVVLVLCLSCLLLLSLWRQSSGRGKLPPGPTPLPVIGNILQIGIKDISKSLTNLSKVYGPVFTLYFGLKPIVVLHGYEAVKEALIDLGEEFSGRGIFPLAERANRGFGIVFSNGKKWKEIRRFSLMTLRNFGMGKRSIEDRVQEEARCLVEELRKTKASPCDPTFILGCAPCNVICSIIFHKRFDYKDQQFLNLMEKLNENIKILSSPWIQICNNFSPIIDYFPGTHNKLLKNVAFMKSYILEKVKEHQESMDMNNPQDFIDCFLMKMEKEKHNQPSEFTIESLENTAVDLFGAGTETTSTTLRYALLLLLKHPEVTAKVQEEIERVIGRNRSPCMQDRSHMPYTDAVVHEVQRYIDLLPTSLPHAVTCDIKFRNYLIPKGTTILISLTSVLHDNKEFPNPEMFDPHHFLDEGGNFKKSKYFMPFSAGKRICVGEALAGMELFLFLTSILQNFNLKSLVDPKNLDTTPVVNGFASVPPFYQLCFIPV
Sequence of CYP2D6 (P10635 whole entry): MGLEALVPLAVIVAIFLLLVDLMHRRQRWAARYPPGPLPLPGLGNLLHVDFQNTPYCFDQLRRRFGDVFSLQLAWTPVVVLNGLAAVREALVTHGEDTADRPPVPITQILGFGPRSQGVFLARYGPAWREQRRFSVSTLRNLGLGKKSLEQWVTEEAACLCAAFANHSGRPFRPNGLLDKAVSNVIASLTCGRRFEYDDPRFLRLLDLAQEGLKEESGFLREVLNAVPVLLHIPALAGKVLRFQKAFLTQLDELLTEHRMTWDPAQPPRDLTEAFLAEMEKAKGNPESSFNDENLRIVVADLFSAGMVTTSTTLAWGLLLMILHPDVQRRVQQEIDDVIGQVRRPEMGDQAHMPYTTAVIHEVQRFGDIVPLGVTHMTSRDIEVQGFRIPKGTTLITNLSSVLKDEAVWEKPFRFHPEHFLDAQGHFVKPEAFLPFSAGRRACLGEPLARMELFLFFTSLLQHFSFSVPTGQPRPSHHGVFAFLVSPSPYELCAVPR
Sequence of CYP2C19 (P33261 whole entry): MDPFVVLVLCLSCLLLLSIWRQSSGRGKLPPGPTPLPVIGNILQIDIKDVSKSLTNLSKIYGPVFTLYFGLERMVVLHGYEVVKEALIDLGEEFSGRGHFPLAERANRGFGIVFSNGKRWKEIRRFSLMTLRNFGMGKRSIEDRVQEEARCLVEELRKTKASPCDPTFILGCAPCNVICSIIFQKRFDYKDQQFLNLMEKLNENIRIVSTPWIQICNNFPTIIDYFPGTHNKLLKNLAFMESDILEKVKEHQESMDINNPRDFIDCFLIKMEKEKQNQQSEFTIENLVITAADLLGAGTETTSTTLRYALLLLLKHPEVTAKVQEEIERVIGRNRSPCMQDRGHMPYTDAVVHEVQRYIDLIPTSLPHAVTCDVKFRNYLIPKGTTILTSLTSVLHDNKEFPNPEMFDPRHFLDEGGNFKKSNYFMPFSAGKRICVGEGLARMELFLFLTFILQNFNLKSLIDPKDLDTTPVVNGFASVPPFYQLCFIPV

For COC(=O)c1ccc2c(c1)NC(=O)/C2=C(\Nc1ccc(N(C)C(=O)CN2CCN(C)CC2)cc1)c1ccccc1 [Nintedanib, nintedanib], the IC50 [1] was 39.7 µM, the IC50 ([1]; P450 inhibition IC50, 2D6, probe substrate dextromethorphan) was at least 33 µM and the IC50 [2] was 2.3 µM. For the same compound, the IC50 ([2]; P450 inhibition IC50, 3A4 (Mid), probe substrate midazolam) was over 80 µM, the “P450 inhibition IC50, 3A4 (Mid)” value ([2]; probe substrate midazolam) was “did not show inhibition” and the IC50 [3] was 33 µM. It also gave an IC50 ([3]; P450 inhibition IC50, 2C9, probe substrate diclofenac) of at least 33 µM, an IC50 [4] of 17.5 µM and an IC50 [5] of 51.3 µM. For the same compound, the IC50 ([5]; P450 inhibition IC50, 2C19, probe substrate S-mephenytoin) was at least 33 µM, the Efflux ratio ([6]; Caco-2, 2 μM) was 319.81 and the Efflux ratio ([6]; Caco-2, 20 μM) was 78.24. For the same compound, the Papp A→B at 120 min, 2 μM ([7]; Caco-2) was 0.05 ×10⁻⁶ cm/s, the Papp A→B at 120 min, 20 μM ([7]; Caco-2) was 0.29 ×10⁻⁶ cm/s and the Papp B→A at 120 min, 2 μM ([7]; Caco-2) was 14.4 ×10⁻⁶ cm/s. For the same compound, the Papp B→A at 120 min, 20 μM ([7]; Caco-2) was 22.6 ×10⁻⁶ cm/s, the efflux ratio at 120 min, 2 μM ([7]; Caco-2, Efflux ratio, Caco-2, 2 μM, Papp(B-A)/Papp(A-B)) was about 319 and the efflux ratio at 120 min, 20 μM ([7]; Caco-2, Efflux ratio, Caco-2, 20 μM, Papp(B-A)/Papp(A-B)) was about 78.
